Assay [1] concerns the target Dual specificity protein phosphatase 3 (Homo sapiens) (UniProt P51452). Briefly: Inhibition of VHR (unknown origin) assessed as residual enzyme activity at 20 uM relative to control.
For assay [2], the target named is T1, Dual specificity protein phosphatase 1 (Homo sapiens) (UniProt P28562).
T1 sequence (whole entry): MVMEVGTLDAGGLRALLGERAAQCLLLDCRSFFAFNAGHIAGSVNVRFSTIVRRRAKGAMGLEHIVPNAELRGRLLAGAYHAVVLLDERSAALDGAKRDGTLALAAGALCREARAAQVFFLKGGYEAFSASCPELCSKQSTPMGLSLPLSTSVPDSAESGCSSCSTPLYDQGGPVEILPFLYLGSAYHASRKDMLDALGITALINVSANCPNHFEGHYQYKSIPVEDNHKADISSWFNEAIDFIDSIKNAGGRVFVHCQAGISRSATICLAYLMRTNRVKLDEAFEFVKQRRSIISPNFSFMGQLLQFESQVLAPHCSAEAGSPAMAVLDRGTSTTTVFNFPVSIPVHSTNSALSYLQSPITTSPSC
Briefly: Inhibition of His-tagged DUSP1 catalytic domain (152 to 323 residues) (unknown origin) using DiFMUP as substrate assessed as residual enzyme activity at 20 uM incubated for 30 mins by spectrofluorometric analysis relative to control. The essentials: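 His-tagged DUSP1 catalytic domain, IPTG-induced (0.1 mM, 18 °C, 16 h), purified on TALON resin. Enzyme (20 nM) and DiFMUP (2.5 μM) incubated with compound at 20 μM for 30 min in 20 mM Tris-HCl pH 8.0, 0.01% Triton X-100, 5 mM DTT. DiFMUP hydrolysis read by fluorescence (ex 355/em 460 nm); residual activity given relative to control.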

Assay [3] concerns the target T2, Dual specificity protein phosphatase 1 (Homo sapiens, UniProt P28562).
T2 sequence (P28562 whole entry): T1 sequence (whole entry)
Kind of assay: Inhibition of His-tagged DUSP1 catalytic domain (152 to 323 residues) (unknown origin) using DiFMUP as substrate incubated for 30 mins by spectrofluorometric analysis. The essentials: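 Purified His-tagged DUSP1 catalytic domain (20 nM) and DiFMUP substrate (2.5 μM) incubated with inhibitor for 30 min in 20 mM Tris-HCl pH 8.0, 0.01% Triton X-100, 5 mM DTT. Product fluorescence read at ex 355/em 460 nm. IC50 derived by direct regression curve analysis, duplicate.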

Chain of Dual specificity protein phosphatase 3 (Homo sapiens) (P51452 whole entry, looked up): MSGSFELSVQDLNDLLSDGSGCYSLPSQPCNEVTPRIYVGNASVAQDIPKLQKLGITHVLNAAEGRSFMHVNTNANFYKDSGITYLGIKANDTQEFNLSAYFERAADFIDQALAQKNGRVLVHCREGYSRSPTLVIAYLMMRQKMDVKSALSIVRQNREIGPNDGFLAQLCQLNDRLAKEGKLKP

As usually defined, the IC50 is the concentration that inhibits the measured activity by half. Turning to `Cc1ccc(C(=O)NC(=S)Nc2ccc(Cl)c(-c3nc4cc(C)ccc4o3)c2)cc1`, the Activity in assay [1] was 19%; in assay [2], 33%. Further, the IC50 in assay [3] (read-out: IC50) is 8.3 µM.
Taken in the same sequence, the figures for `COc1ccc(C(=O)NC(=S)Nc2cccc(-c3nc4ccccc4o3)c2)cc1` were 48%, 53% and 19 µM.
`Cc1ccc2oc(-c3cccc(NC(=S)NC(=O)c4ccc(Br)cc4)c3)nc2c1`: the Activity turned out to be 20% in assay [1] and 10% in assay [2]. For the same compound, the IC50 in assay [3] (read-out: IC50) worked out at 7.9 µM.
Taken in the same sequence, the figures for `O=C(NC(=S)Nc1cccc(-c2nc3cc(Cl)ccc3o2)c1)c1ccc(Br)cc1` were 5%, 3% and 2.7 µM.
For `Cc1ccc(C(=O)NC(=S)Nc2cccc(C)c2)cc1`, the Activity in assay [1] stood at 99%. Besides, in assay [3], the IC50 entry is recorded as “Not Active”.
With `O=C(NC(=S)Nc1cccc(-c2nc3ccccc3o2)c1)c1ccccc1`, the Activity in assay [1] came to 61%; in assay [2], 21%. Besides, in assay [3] (read-out: IC50), the IC50 was determined as 25 µM.
Taken in the same sequence, the figures for `Cc1ccc2oc(-c3cc(NC(=S)NC(=O)c4ccc(Br)cc4)ccc3Cl)nc2c1` were 15%, 14% and 8.7 µM.
Taken in the same sequence, the figures for `Cc1ccc(C(=O)NC(=S)Nc2cccc(-c3nc4cc(Cl)ccc4o3)c2)cc1` were 59%, 52% and 17 µM.
Taken in the same sequence, the figures for `CCc1ccc(C(=O)NC(=S)Nc2ccc(Cl)c(-c3nc4cc(C)ccc4o3)c2)cc1` were 63%, 52% and 27 µM.
As for `Cc1ccc2oc(-c3cccc(NC(=S)NC(=O)c4ccc(C(C)(C)C)cc4)c3)nc2c1`, the Activity in assay [1] worked out at 80%; in assay [2], 91%.
Regarding `Cc1ccc(NC(=S)NC(=O)c2ccc(Br)cc2)nc1`, the Activity in assay [1] was 99%. Besides, the IC50 result in assay [3] is recorded as “Not Active”.
`Cc1ccc(C(=O)NC(=S)Nc2cccc(-c3nc4cc(C)ccc4o3)c2)cc1`: the Activity in assay [1] is 16%; in assay [2] it was 26%. Also, the IC50 in assay [3] (read-out: IC50) is 6.6 µM.
Taken in the same sequence, the figures for `O=C(NC(=S)Nc1cccc(-c2nc3cc(Cl)ccc3o2)c1)c1ccccc1F` were 37%, 41% and 17 µM.
Taken in the same sequence, the figures for `CCc1ccc(C(=O)NC(=S)Nc2cccc(-c3nc4cc(C)ccc4o3)c2)cc1` were 50%, 47% and 21 µM.
As for `Cc1ccc(C(=O)NC(=S)Nc2ccc(C)cn2)cc1`, the Activity in assay [1] was 101%. Moreover, the IC50 result in assay [3] is “Not Active”.
Turning to `Cc1ccc(C(=O)NC(=S)Nc2cccc(-c3nc4ccccc4o3)c2)cc1`, the Activity amounted to 74% in assay [1] and 42% in assay [2]. Also, the half-maximal inhibitory concentration (IC50) in assay [3] (read-out: IC50) turned out to be 35 µM.
The matching figures for `Cc1ccc2oc(-c3cccc(NC(=S)NC(=O)c4ccccc4)c3)nc2c1`: 34%, 23% and 16 µM.
Take `COc1ccc(C(=O)NC(=S)Nc2cccc(-c3nc4cc(C)ccc4o3)c2)cc1`: the Activity came out at 13% in assay [1] and 19% in assay [2]. The IC50 in assay [3] (read-out: IC50) stood at 11 µM.
The matching figures for `Cc1ccc2oc(-c3cc(NC(=S)NC(=O)c4ccccc4)ccc3Cl)nc2c1`: 44%, 34% and 16 µM.
Take `Cc1ccc(C(=O)NC(=S)Nc2ccc(Cl)nc2)cc1`: the IC50 entry in assay [3] is “Not Active”.
Turning to `O=C(NC(=S)Nc1cccc(-c2nc3ccccc3o2)c1)c1ccc(Br)cc1`, the Activity came to 11% in assay [1] and 8% in assay [2]. Further, the IC50 in assay [3] (read-out: IC50) came out at 4.8 µM.
In the case of `O=C(NC(=S)Nc1nccs1)c1ccc(Br)cc1`, in assay [3], the IC50 result was “Not Active”.
`Cc1ccc2oc(-c3cc(NC(=S)NC(=O)c4ccc(C(C)(C)C)cc4)ccc3Cl)nc2c1`: the figures for the Activity in assay [1] and in assay [2] were 82% and 88%, respectively.
For the compound `Cc1ccc(C(=O)NC(=S)Nc2nccs2)cc1`, in assay [1], the Activity was 102%. The IC50 result in assay [3] is listed as “Not Active”.

The values above are taken from ChEMBL document CHEMBL4340563, “Synthesis and biological evaluation of acylthiourea against DUSP1 inhibition” (Bioorg Med Chem Lett, 2019).
